# FN deposit inh: fibronectin deposition inhibition. inhibition, % at 12.6 µM. AID 743247. AH1F fibroblasts, Alexa488-fibronectin deposition fluorescence, overnight. 350,000 compounds, 0.086% hits;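 active = mean inhibition across replicates of 30% or more, regardless of how many single replicates reach that level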;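 note: positive control wells lacked labelled fibronectin entirely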
#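 Material: AH1F fibroblasts assembling fluorescent fibronectin matrix; amount: 10000 AH1F cells/well; medium: DMEM, 2% serum; reagent: Alexa488-fibronectin, 24 nM final in well; dosing: single compound dose, delivered by pin transfer; incubation: 1 h adhesion, overnight exposure; detection: fluorescence after three HBSS washes, excitation 485 nm, emission 525 nm; measure: fibronectin deposition inhibition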
# RAD54 branch: inhibitors of human RAD54 branch migration | RAD54 Holliday junction branch migration, FAM/BHQ fluorescence | inhibition, % at 10.4 µM | 360,000 compounds, 0.14% hits | AID 602329;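 active = mean normalized replicate activity at least 40 and at least half of replicates scoring 40 or more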;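 note: 0% = median of neutral control wells and 100% = median of positive control wells; inhibitors cause a drop in the FAM fluorescence signal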
# RAD52 inh: inhibitors of human RAD52 DNA annealing | P43351 | inhibition, % at 18.7 µM | AID 651710 | 360,000 compounds, 0.46% hits | recombinant RAD52 DNA annealing, FRET fluorescence;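 active = every replicate showing at least 50% inhibition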
# Target sequence (P43351 whole entry, looked up): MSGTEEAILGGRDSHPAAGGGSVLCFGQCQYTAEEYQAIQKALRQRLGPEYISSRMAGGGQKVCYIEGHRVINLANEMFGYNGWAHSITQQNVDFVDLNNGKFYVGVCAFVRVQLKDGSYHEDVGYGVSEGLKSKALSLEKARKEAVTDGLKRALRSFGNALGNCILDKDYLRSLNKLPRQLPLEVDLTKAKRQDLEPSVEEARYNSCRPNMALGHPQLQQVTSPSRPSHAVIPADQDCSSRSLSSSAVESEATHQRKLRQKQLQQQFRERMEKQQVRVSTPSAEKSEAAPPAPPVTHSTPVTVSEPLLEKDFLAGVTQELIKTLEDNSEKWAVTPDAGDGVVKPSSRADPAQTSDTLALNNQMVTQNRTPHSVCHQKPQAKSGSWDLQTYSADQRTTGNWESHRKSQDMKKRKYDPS
# PAX8 inh HTS: PAX8 transcriptional activity inhibition. RMG-I TPO-luciferase reporter, SteadyGlo, 24 h. inhibition, % at 12.6 µM. 360,000 compounds, 1.2% hits. AID 652154;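 active = mean replicate inhibition at least 60% with every replicate also reaching 60%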;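 note: luciferase light reporting Pax8 driven TPO promoter activity; plate controls were median of neutral control wells for no effect and mitoxantrone controls for full effect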
# RAD52 DNA ctr: counter-screen for RAD52 inhibitors: DNA binding compounds. shares compounds with RAD52 inh. Salmon sperm DNA/acridine orange FP displacement. AC50, µM. 1,000 compounds, 8% hits. AID 652128;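 active = fitted half-maximal concentration for signal loss at or below twice the highest dose tested, in every separate run, actives reach about 64 µM in these data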
# * marks the source's active call; other numbers are inactive results; i = inactive; ? = inconclusive; . = no result shown. Most compounds without a hit are left out; they make up all but 1.3% or so of the library.
SMILES,FN deposit inh,RAD54 branch,RAD52 inh,PAX8 inh HTS,RAD52 DNA ctr
CC1CCN(CCOCCOc2ccc(Cl)cc2Br)CC1,.,4,52*,.,i
Cc1cc(C)cc(NC(=S)NCc2cccn2C)c1,.,.,65*,.,i
CCCC#Cc1ccc([C@@H]2[C@@H](CO)N3C(=O)CN(C(=O)NCCC)C[C@@H]23)cc1,.,.,-14,-5,.
O=C(c1ccco1)N1CCN(S(=O)(=O)c2cccc3nsnc23)CC1,-5,-30,.,-7,.
COc1ccccc1CNc1nc(NCc2ccccc2)nc2ccsc12,.,-3,-5,45,.
CCN(CC)CCN(Cc1cc2cc3c(cc2[nH]c1=O)OCCO3)C(=S)NCCCN(C)C,4,1,54*,-4,i
CC1(C)CC(N=c2cc(-c3ccccc3)oc3ccc(Cl)cc23)CC(C)(C)N1,-3,.,101*,-21,17µM*
COc1cc2[nH]c(=O)c(C(=O)NCCCN3CCOCC3)c(O)c2cc1OC,.,.,67*,-4,i
CCOc1ccc(CCN2C(=S)N([C@@H](Cc3ccc(O)cc3)CN3CCC[C@@H]3CN3C(=S)NC[C@@H]3Cc3ccccc3)C[C@@H]2CC(C)C)cc1,-9,-1,51*,34,i
Cc1cc(C)nc(/N=C(\N)Nc2ccc(OCc3ccccc3)cc2)n1,-1,.,55*,54,i
CCOc1ccc(NCc2cccn2-c2nnc(N3CCC(C(=O)NCCCN4CCCCC4C)CC3)s2)cc1 (centres undefined),17,13,80*,-9,i
C[C@H]1CN([C@@H](C)CO)C(=O)Cc2cc(NS(=O)(=O)c3ccccc3)ccc2O[C@@H]1CN(C)S(=O)(=O)c1ccc(Cl)cc1,.,1,.,-3,.
CO[C@@H]1CN(C)C(=O)c2cc(NC(=O)Nc3cccc(F)c3)ccc2OC[C@@H](C)NC[C@H]1C,1,2,0,.,.
C[C@@H]1ON(C)[C@H]2C[C@H]3c4cc(-c5cc6ccccc6o5)ccc4CCN3C[C@@H]12,-4,.,68*,-123,i
CC(=O)c1sc(NC(=O)CS(=O)(=O)c2ccc(F)cc2)nc1C,0,.,-17,.,.
CCN(CC)CCN(C(=O)c1ccc(C(=O)c2ccccc2)cc1)c1nc2c(OC)cccc2s1,.,12,61*,7,i
Cc1ccc(N(C)S(=O)(=O)c2ccc3[nH]cc(C(=O)NCCCN4CCOCC4)c(=O)c3c2)cc1C,6,2,-5,12,.
Cc1ccccc1NC(=S)NC(NC(=O)COc1ccccc1)C(Cl)(Cl)Cl (centres undefined),-2,-3,.,14,.
COc1ccc(C(=O)NC2CC(C)(C)NC(C)(C)C2)cc1S(=O)(=O)N1CCOCC1,7,0,98*,-2,i
CCC(C)(C)c1ccc(OCCCC[n+]2cccc(C)c2)c(C(C)(C)CC)c1,18,.,76*,71*,i
Oc1ccc(C[C@H]2CNC(=S)N2CC2CCCN2C[C@H](Cc2ccc(O)cc2)N2C[C@H](Cc3ccc(O)cc3)N(CC3CCCCC3)C2=S)cc1 (some centres undefined),.,-6,55*,91*,i
COc1ccc(-c2nc(NCCCN(C)C)c3ccccc3n2)cc1,-1,90*,87*,-21,i
CC(C)N1CCc2c(sc(NC(=S)NC(=O)c3ccccc3)c2C#N)C1,-1,.,54*,-56,i
Cc1ccccc1N(CC(=O)N1CCN(c2ccccc2)CC1)S(C)(=O)=O,-11,-2,.,-17,.
N/C(=N\OC(=O)c1cc([N+](=O)[O-])ccc1Cl)c1ccccn1,4,.,-12,3,.
SMILES,FN deposit inh,RAD54 branch,RAD52 inh,PAX8 inh HTS,RAD52 DNA ctr
C=CCN1C(=O)CN=C1Nc1cc(C)cc(C)c1,.,2,.,.,.
Cn1nnnc1Sc1ncnc2scc(-c3cccs3)c12,.,-5,.,.,.
O=C(CSc1nncs1)Nc1ccc2[nH]c(=O)[nH]c2c1,-9,12,-2,2,.
COc1ccc(S(=O)(=O)Nc2cc(C)ccn2)cc1,.,-11,.,-3,.
COc1ccc(C(CCN2CCOCC2)c2c(OC)cc(OC)c3c(-c4ccccc4)cc(=O)oc23)cc1 (centres undefined),.,3,51*,24,i
Oc1ccccc1/C=N/[n+]1ccccc1,6,-7,58*,-23,i
COc1ccc(C)cc1Nc1n[n+](-c2ccccc2)c(-c2c(OC)ccc3ccccc23)s1,15,2,102*,84*,i
CCNC(=O)C[C@@H]1CC[C@H]2[C@H](COc3ccc(NC(=O)c4cc(C)on4)cc3C(=O)N2C)O1,-31,-9,-12,-5,.
O=C(NN1CCOCC1)c1ccccc1Br,4,5,-12,-24,.
O=C(Nc1ccc(CN2CCOCC2)cc1)c1ccc(-c2ccc(Br)cc2)o1,.,2,51*,.,i
CN(C)CCCOc1ccc(-c2cc3nc(NCc4cccnc4)n(C)c(=O)c3s2)cn1,7,46,60*,-35,i
CCc1cccc2c1Sc1ccccc1CC2N1CCNCC1 (centres undefined),3,.,55*,14,i
O=C(C[C@H]1C=C[C@@H](NC(=O)c2ccc3c(c2)OCO3)[C@H](CO)O1)NCc1ccc(Cl)cc1,.,-4,-5,13,.
Cc1cccc(CSc2nn3c(=O)c(C)nnc3s2)c1,-12,-3,.,-20,.
CCN(CC)CCCNc1nc2ccccc2c2[nH]c3ccc(OC)cc3c12,15,.,105*,99*,6.5µM*
C[C@@H]1CN([C@H](C)CO)C(=O)CCCn2cc(nn2)CO[C@@H]1CN(C)C(=O)Nc1ccc(N2CCN(C)CC2)cc1,2,2,3,12,.
CS(=O)(=O)Nc1ccc2c(c1)[C@@H]1C[C@@H](CC(=O)NCc3ccc(Oc4ccccc4)cc3)O[C@H](CO)[C@@H]1O2,9,-14,4,31,.
COc1cccc(S(=O)(=O)NCC(=O)N2CCCCCC2)c1,8,-1,108*,-13,i
CN1C(=O)c2cc(NC(=O)C3CC3)ccc2OC[C@@H]2O[C@H](CC(=O)NCc3cccc(F)c3)CC[C@H]21,-8,1,.,-7,.
O=C(C[C@@H]1CC[C@H]2[C@@H](COC[C@H](O)CN2S(=O)(=O)c2ccc(Cl)cc2)O1)NCc1ccc(Cl)c(Cl)c1,0,-3,-47,8,.
COc1cccc2sc(N(CCCN(C)C)C(=O)c3sc4ccccc4c3Cl)nc12,6,33,58*,21,i
CCCCCCCCCCCCCCCC(O)C[N+](C)(C)CCO (centres undefined),4,.,80*,.,35µM*
C[C@@H]1CN([C@@H](C)CO)C(=O)c2cc(NC(=O)Nc3ccccc3)ccc2O[C@@H](C)CCCCO[C@@H]1CN(C)CC1CCCCC1,5,-2,9,35,.
Nc1ccc2nc(CCCO)[nH]c2c1,0,36,93*,-12,i
CC(C)N1CCc2c(sc(NC(=O)c3nc4ccccc4s3)c2C(N)=O)C1,-9,.,68*,-14,i
C[C@@H]1CN([C@@H](C)CO)C(=O)c2cc(NC(=O)Nc3ccc(C(F)(F)F)cc3)ccc2O[C@@H](C)CCCCO[C@H]1CN(C)Cc1ccc(C(F)(F)F)cc1,2,5,.,?,.

# Assay outcomes from PubChem.
